Measurements published in ChEMBL document CHEMBL3779892, “Increasing the binding affinity of VEGFR-2 inhibitors by extending their hydrophobic interaction with the active site: Design, synthesis and biological evaluation of 1-substituted-4-(4-methoxybenzyl)phthalazine derivatives” (Eur J Med Chem, 2016).

What was measured:
Type in all cases: functional
[1] = system: SK-MEL-5; test: Growth inhibition of human SK-MEL-5 cells at 10 uM after 48 hrs by sulforhodamine B assay; details: SK-MEL-5, 48 h, read-out: GI
Summary of the method: (§1)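 Run at NCI on the 60-line panel. Cells grown in RPMI 1640 with 5% FBS and 2 mM L-glutamine, plated at 5000–40,000 cells/well by doubling time, and held 24 h at 37 °C before dosing. Drug (DMSO stock) given at a single final 10 µM in triplicate wells for 48 h. Adherent cells fixed with cold TCA (10% final), suspension cells with 16% TCA. SRB stain read at 515 nm. Percent growth from Tz, C and Ti.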

[2] = system: HT-29; test: Growth inhibition of human HT-29 cells at 10 uM after 48 hrs by sulforhodamine B assay; details: HT-29, 48 h, read-out: GI; summary of the method: as §1
[3] = Growth inhibition of human OVCAR8 cells at 10 uM after 48 hrs by sulforhodamine B assay; details: OVCAR-8, 48 h, read-out: GI; summary of the method: as §1
[4] = system: U-251; test: Growth inhibition of human U251 cells at 10 uM after 48 hrs by sulforhodamine B assay; details: U-251, 48 h, read-out: GI
Summary of the method: (§2)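 NCI-60 panel, adherent cells grown in RPMI 1640 with 5% FBS and 2 mM L-glutamine, plated at 5000–40,000 cells/well and preincubated 24 h at 37 °C, 5% CO2. 10 µM final compound from DMSO stock, triplicate wells, 48 h. Fixed with cold TCA (10% final, 60 min, 4 °C) and stained with 0.4% SRB. Absorbance read at 515 nm; growth calculated against time-zero and control wells.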

[5] = Growth inhibition of human HCT116 cells at 10 uM after 48 hrs by sulforhodamine B assay; details: HCT-116, 48 h, read-out: GI; summary of the method: as §1
[6] = system: SK-MEL-28; test: Growth inhibition of human SK-MEL-28 cells at 10 uM after 48 hrs by sulforhodamine B assay; details: SK-MEL-28, 48 h, read-out: GI; summary of the method: as §1
[7] = system: SN12C; test: Growth inhibition of human SN12C cells at 10 uM after 48 hrs by sulforhodamine B assay; details: read-out: GI; summary of the method: as §1
[8] = system: MDA-MB-435; test: Growth inhibition of human MDA-MB-435 cells at 10 uM after 48 hrs by sulforhodamine B assay; details: MDA-MB-435, 48 h, read-out: GI; summary of the method: as §1
[9] = Growth inhibition of human RXF393 cells at 10 uM after 48 hrs by sulforhodamine B assay; details: RXF 393, 48 h, read-out: GI; summary of the method: as §1
[10] = Growth inhibition of human SF268 cells at 10 uM after 48 hrs by sulforhodamine B assay; details: SF-268, 48 h, read-out: GI; summary of the method: as §1
[11] = system: MCF7; test: Growth inhibition of human MCF7 cells at 10 uM after 48 hrs by sulforhodamine B assay; details: MCF7, 48 h, read-out: GI; summary of the method: as §1
[12] = system: NCI-H322M; test: Growth inhibition of human NCI-H322M cells at 10 uM after 48 hrs by sulforhodamine B assay; details: read-out: GI; summary of the method: as §1
[13] = Growth inhibition of human UACC257 cells at 10 uM after 48 hrs by sulforhodamine B assay; details: UACC-257, 48 h, read-out: GI; summary of the method: as §2
[14] = system: SR; test: Growth inhibition of human SR cells at 10 uM after 48 hrs by sulforhodamine B assay; details: read-out: GI
Summary of the method: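 NCI-60 screen. Cells were grown in RPMI 1640 with 5% FBS and 2 mM L-glutamine, plated at 5000–40,000 cells/well and held 24 h at 37 °C, 5% CO2. Single 10 µM final dose from DMSO stock, triplicate wells, 48 h. Settled cells were fixed with 80% TCA (16% final) and stained with 0.4% SRB. Dye was solubilized in 10 mM Tris and read at 515 nm. Growth was calculated against time-zero and untreated wells.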

[15] = Growth inhibition of human IGROV1 cells at 10 uM after 48 hrs by sulforhodamine B assay; details: IGROV-1, 48 h, read-out: GI; summary of the method: as §1
[16] = Growth inhibition of human NCI-ADR-RES cells at 10 uM after 48 hrs by sulforhodamine B assay; details: read-out: GI; summary of the method: as §1
[17] = Growth inhibition of human HOP92 cells at 10 uM after 48 hrs by sulforhodamine B assay; details: HOP-92, 48 h, read-out: GI; summary of the method: as §1
[18] = Growth inhibition of human SF295 cells at 10 uM after 48 hrs by sulforhodamine B assay; details: SF-295, 48 h, read-out: GI; summary of the method: as §1
[19] = Growth inhibition of human SNB75 cells at 10 uM after 48 hrs by sulforhodamine B assay; details: SNB-75, 48 h, read-out: GI; summary of the method: as §1
[20] = system: K562; test: Growth inhibition of human K562 cells at 10 uM after 48 hrs by sulforhodamine B assay; details: K562, 48 h, read-out: GI; summary of the method: as §1
[21] = Growth inhibition of human OVCAR4 cells at 10 uM after 48 hrs by sulforhodamine B assay; details: OVCAR-4, 48 h, read-out: GI; summary of the method: as §1
[22] = Growth inhibition of human SKOV3 cells at 10 uM after 48 hrs by sulforhodamine B assay; details: SK-OV-3, 48 h, read-out: GI; summary of the method: as §1
[23] = system: A498; test: Growth inhibition of human A498 cells at 10 uM after 48 hrs by sulforhodamine B assay; details: A498, 48 h, read-out: GI; summary of the method: as §1
[24] = Growth inhibition of human HCC2998 cells at 10 uM after 48 hrs by sulforhodamine B assay; details: HCC 2998, 48 h, read-out: GI; summary of the method: as §1
[25] = system: NCI-H23; test: Growth inhibition of human NCI-H23 cells at 10 uM after 48 hrs by sulforhodamine B assay; details: NCI-H23, 48 h, read-out: GI; summary of the method: as §1
[26] = Growth inhibition of human OVCAR5 cells at 10 uM after 48 hrs by sulforhodamine B assay; details: OVCAR-5, 48 h, read-out: GI; summary of the method: as §1
[27] = Growth inhibition of human Caki1 cells at 10 uM after 48 hrs by sulforhodamine B assay; details: CAKI-1, 48 h, read-out: GI; summary of the method: as §1
[28] = Growth inhibition of human SF539 cells at 10 uM after 48 hrs by sulforhodamine B assay; details: SF-539, 48 h, read-out: GI; summary of the method: as §1
[29] = system: T47D; test: Growth inhibition of human T47D cells at 10 uM after 48 hrs by sulforhodamine B assay; details: read-out: GI; summary of the method: as §2
[30] = Growth inhibition of human SNB19 cells at 10 uM after 48 hrs by sulforhodamine B assay; details: SNB-19, 48 h, read-out: GI; summary of the method: as §1
[31] = Growth inhibition of human DU145 cells at 10 uM after 48 hrs by sulforhodamine B assay; details: DU-145, 48 h, read-out: GI; summary of the method: as §1
[32] = system: MDA-MB-231; test: Growth inhibition of human MDA-MB-231 cells at 10 uM after 48 hrs by sulforhodamine B assay; details: MDA-MB-231, 48 h, read-out: GI; summary of the method: as §1
[33] = Growth inhibition of human RPMI8226 cells at 10 uM after 48 hrs by sulforhodamine B assay; details: RPMI-8226, 48 h, read-out: GI; summary of the method: as §1
[34] = Growth inhibition of human COLO205 cells at 10 uM after 48 hrs by sulforhodamine B assay; details: COLO 205, 48 h, read-out: GI; summary of the method: as §1

Compound | inhibition of growth at 10 µM [1] [%] | inhibition of growth at 10 µM [2] [%] | inhibition of growth at 10 µM [3] [%] | inhibition of growth at 10 µM [4] [%] | inhibition of growth at 10 µM [5] [%] | inhibition of growth at 10 µM [6] [%] | inhibition of growth at 10 µM [7] [%] | inhibition of growth at 10 µM [8] [%] | inhibition of growth at 10 µM [9] [%] | inhibition of growth at 10 µM [10] [%] | inhibition of growth at 10 µM [11] [%] | inhibition of growth at 10 µM [12] [%] | inhibition of growth at 10 µM [13] [%] | inhibition of growth at 10 µM [14] [%] | inhibition of growth at 10 µM [15] [%] | inhibition of growth at 10 µM [16] [%] | inhibition of growth at 10 µM [17] [%] | inhibition of growth at 10 µM [18] [%] | inhibition of growth at 10 µM [19] [%] | inhibition of growth at 10 µM [20] [%] | further results
COc1ccc(Cc2nnc(Nc3ccc(NC(=O)Nc4ccc(Cl)cc4)cc3)c3ccccc23)cc1 | < 30 | 34 | < 30 | 48 | 42 | < 30 | < 30 | < 30 | 79 | < 30 | 33 | < 30 | < 30 | 40 | < 30 | < 30 | < 30 | 52 | 49 | < 30 | inhibition of growth at 10 µM [21]: < 30%; inhibition of growth at 10 µM [22]: < 30%; inhibition of growth at 10 µM [23]: 32%; inhibition of growth at 10 µM [24]: < 30%; inhibition of growth at 10 µM [25]: < 30%; inhibition of growth at 10 µM [26]: < 30%; inhibition of growth at 10 µM [27]: < 30%; inhibition of growth at 10 µM [28]: 41%; inhibition of growth at 10 µM [29]: 37%; inhibition of growth at 10 µM [30]: 39%; inhibition of growth at 10 µM [31]: < 30%; inhibition of growth at 10 µM [32]: 30%; inhibition of growth at 10 µM [33]: 75%; inhibition of growth at 10 µM [34]: < 30%
COc1ccc(Cc2nnc(Nc3ccccc3)c3ccccc23)cc1 | < 30 | < 30 | < 30 | < 30 | < 30 | < 30 | < 30 | < 30 | < 30 | < 30 | < 30 | < 30 | < 30 | 30 | < 30 | < 30 | 49 | < 30 | < 30 | < 30 | inhibition of growth at 10 µM [21]: < 30%; inhibition of growth at 10 µM [22]: < 30%; inhibition of growth at 10 µM [23]: 35%; inhibition of growth at 10 µM [24]: < 30%; inhibition of growth at 10 µM [25]: < 30%; inhibition of growth at 10 µM [26]: < 30%; inhibition of growth at 10 µM [27]: < 30%; inhibition of growth at 10 µM [28]: < 30%; inhibition of growth at 10 µM [29]: < 30%; inhibition of growth at 10 µM [30]: < 30%; inhibition of growth at 10 µM [31]: < 30%; inhibition of growth at 10 µM [32]: < 30%; inhibition of growth at 10 µM [33]: 58%; inhibition of growth at 10 µM [34]: < 30%
COc1ccc(Cc2nnc(Nc3ccc(NC(=O)Nc4ccc(OC)cc4)cc3)c3ccccc23)cc1 | < 30 | 34 | < 30 | 49 | 34 | < 30 | < 30 | < 30 | 100 | < 30 | 30 | < 30 | < 30 | 39 | < 30 | < 30 | < 30 | 81 | 50 | < 30 | inhibition of growth at 10 µM [21]: < 30%; inhibition of growth at 10 µM [22]: < 30%; inhibition of growth at 10 µM [23]: < 30%; inhibition of growth at 10 µM [24]: < 30%; inhibition of growth at 10 µM [25]: < 30%; inhibition of growth at 10 µM [26]: < 30%; inhibition of growth at 10 µM [27]: < 30%; inhibition of growth at 10 µM [28]: 49%; inhibition of growth at 10 µM [29]: 42%; inhibition of growth at 10 µM [30]: < 30%; inhibition of growth at 10 µM [31]: < 30%; inhibition of growth at 10 µM [32]: 46%; inhibition of growth at 10 µM [33]: 91%; inhibition of growth at 10 µM [34]: < 30%
COc1ccc(Cc2nnc(Nc3cccc(Cl)c3)c3ccccc23)cc1 | < 30 | 31 | < 30 | 34 | 49 | < 30 | 34 | < 30 | < 30 | < 30 | < 30 | < 30 | < 30 | 43 | < 30 | 32 | 63 | 33 | 32 | 45 | inhibition of growth at 10 µM [21]: < 30%; inhibition of growth at 10 µM [22]: < 30%; inhibition of growth at 10 µM [23]: 34%; inhibition of growth at 10 µM [24]: < 30%; inhibition of growth at 10 µM [25]: < 30%; inhibition of growth at 10 µM [26]: < 30%; inhibition of growth at 10 µM [27]: < 30%; inhibition of growth at 10 µM [28]: 35%; inhibition of growth at 10 µM [29]: 41%; inhibition of growth at 10 µM [30]: 37%; inhibition of growth at 10 µM [31]: < 30%; inhibition of growth at 10 µM [32]: 39%; inhibition of growth at 10 µM [33]: 89%; inhibition of growth at 10 µM [34]: < 30%
